# Test results reported in ChEMBL document CHEMBL3297649, “Structure-activity relationships of privileged structures lead to the discovery of novel biased ligands at the dopamine D₂ receptor” (J Med Chem, 2014).
# Active and inactive are the calls of the source. The calls are words filed in the database; no cut-off is given here.
# Tests used:
# D(2) dopamine receptor [1] = molecular target: T1, D(2) dopamine receptor (Homo sapiens, UniProt P14416); assay: Displacement of [3H]spiperone from human D2L receptor expressed in FlpIn CHO cell membrane after 3 hrs by liquid scintillation counting analysis; format: cell membranes
# T1 sequence (P14416 whole entry): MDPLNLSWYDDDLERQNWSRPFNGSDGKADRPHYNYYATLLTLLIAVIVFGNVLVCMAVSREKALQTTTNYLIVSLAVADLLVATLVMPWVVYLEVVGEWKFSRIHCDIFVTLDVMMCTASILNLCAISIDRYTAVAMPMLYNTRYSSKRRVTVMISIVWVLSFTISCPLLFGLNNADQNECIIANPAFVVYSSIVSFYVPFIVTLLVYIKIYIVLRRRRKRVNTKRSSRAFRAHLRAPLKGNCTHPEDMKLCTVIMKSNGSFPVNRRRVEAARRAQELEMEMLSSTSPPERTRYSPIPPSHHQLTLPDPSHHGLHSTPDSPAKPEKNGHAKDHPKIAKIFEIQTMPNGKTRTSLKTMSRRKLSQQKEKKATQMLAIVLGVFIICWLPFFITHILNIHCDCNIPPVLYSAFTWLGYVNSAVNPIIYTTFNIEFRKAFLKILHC
# Outline: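 Membranes from D2L FlpIn CHO cells, 3 μg, with 0.05 nM [3H]spiperone, 100 μM GppNHp and varied competitor in 20 mM HEPES, 100 mM NaCl, 6 mM MgCl2, 1 mM EGTA, 1 mM EDTA, pH 7.4, 3 h at 37 °C. Filtered on GF/B, washed in ice-cold saline, counted by liquid scintillation. Three experiments in duplicate.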
# [2] = Retention time of the compound by HPLC analysis; format: physicochemical
# Outline: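 Reverse-phase C8 column, 0.1% TFA/water vs 0.1% TFA/80% MeOH; 100% A 10 min, 80% B over 2 min, back to 100% A over 10 min; 1 mL/min, detection at 214 nm.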
# D(2) dopamine receptor [3] = molecular target: T1, D(2) dopamine receptor; assay: Agonist activity at human D2L receptor expressed in FlpIn CHO cells assessed as induction of ERK1/2 phosphorylation at 10 uM by AlphaScreen assay; format: cell-based
# Outline: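 Time-course ERK1/2 phosphorylation screen at 10 μM in FlpIn CHO cells stably expressing human D2L, seeded 50 000 cells/well, serum-starved overnight. Compounds applied at 37 °C over a time course to find peak stimulation time. Stimulation stopped by SureFire lysis, 5 min shaking at room temperature, lysate read by AlphaScreen.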
# D(2) dopamine receptor [4] = molecular target: T1, D(2) dopamine receptor; assay: Partial agonist activity at human D2L receptor expressed in FlpIn CHO cells assessed as induction of ERK1/2 phosphorylation by AlphaScreen assay relative to dopamine; format: cell-based
# Outline: (§1)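 Stable human D2L FlpIn CHO cells serum-starved overnight, then given concentration series of agonist at 37 °C for 5–10 min, the per-compound peak time from time-course runs. Lysed with SureFire buffer and pERK1/2 detected by AlphaScreen. Three-parameter logistic fit gives pEC50; Emax as % of maximal dopamine response. Three to four experiments in duplicate.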
# D(2) dopamine receptor [5] = molecular target: T1, D(2) dopamine receptor; assay: Partial agonist activity at human D2L receptor expressed in FlpIn CHO cells assessed as induction of ERK1/2 phosphorylation by AlphaScreen assay; format: cell-based; outline: as §1
# D(2) dopamine receptor [6] = molecular target: T1, D(2) dopamine receptor; conditions: CHO, at 10 µM
# D(2) dopamine receptor [7] = molecular target: T1, D(2) dopamine receptor; assay: Competitive antagonist activity at human D2L receptor expressed in FlpIn CHO cells assessed as inhibition of dopamine-induced ERK1/2 phosphorylation treated for 30 mins prior to dopamine stimulation for 5 mins by AlphaScreen assay; format: cell-based
# Outline: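 Human D2L FlpIn CHO cells serum-starved overnight. Inhibitor at a range of dilutions for 30 min at 37 °C, then 10 nM dopamine for 5 min. Lysed; phospho-ERK1/2 detected by AlphaScreen. pIC50 taken from inhibition curves; three to four experiments in duplicate.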
# D(2) dopamine receptor [8] = molecular target: T1, D(2) dopamine receptor; assay: Antagonist activity at human D2L receptor expressed in FlpIn CHO cells assessed as inhibition of dopamine-induced ERK1/2 phosphorylation treated for 30 mins prior to dopamine stimulation for 5 mins by AlphaScreen assay; format: cell-based
# Outline: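 D2L-FlpIn CHO cells serum-starved overnight. Compound serial dilutions preincubated 30 min at 37 °C, then 10 nM dopamine added for 5 min. Lysed in SureFire buffer, pERK1/2 read by AlphaScreen. pIC50 is the mean of three to four separate experiments run in duplicate.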
# D(2) dopamine receptor [9] = molecular target: T1, D(2) dopamine receptor; conditions: CHO
# D(2) dopamine receptor [10] = molecular target: T1, D(2) dopamine receptor; conditions: CHO; remark: listed apart in the source
# D(2) dopamine receptor [11] = molecular target: T1, D(2) dopamine receptor; conditions: CHO; remark: listed apart in the source
# D(2) dopamine receptor [12] = molecular target: T1, D(2) dopamine receptor; conditions: CHO; remark: listed apart in the source
# D(2) dopamine receptor [13] = molecular target: T1, D(2) dopamine receptor; assay: Agonist activity at human D2L receptor expressed in FlpIn CHO cells assessed as inhibition of forskolin-stimulated cAMP production treated for 30 mins by AlphaScreen assay relative to dopamine; format: functional, cell-based
# Outline: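 D2L-expressing FlpIn CHO cells grown overnight, then preincubated 45 min in HBSS stimulation buffer (1 mg/mL BSA, 0.5 mM IBMX, 5 mM HEPES, pH 7.4). Agonist and 300 nM forskolin added together for 30 min at 37 °C. Stopped with ice-cold ethanol, dried, lysed in detection buffer; cAMP measured by AlphaScreen. Operational-model fit gives log(τ/KA); n = 4.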
# D(2) dopamine receptor [14] = molecular target: T1, D(2) dopamine receptor; assay: Agonist activity at human D2L receptor expressed in FlpIn CHO cells assessed as inhibition of forskolin-stimulated cAMP production treated for 30 mins by AlphaScreen assay; format: functional, cell-based
# D(2) dopamine receptor [15] = molecular target: T1, D(2) dopamine receptor; assay: Agonist activity at human D2L receptor expressed in FlpIn CHO cells assessed as induction of ERK1/2 phosphorylation by AlphaScreen assay; format: cell-based
# D(2) dopamine receptor [16] = molecular target: T1, D(2) dopamine receptor; assay: Agonist activity at human D2L receptor expressed in FlpIn CHO cells assessed as induction of ERK1/2 phosphorylation by AlphaScreen assay relative to dopamine; format: cell-based
# Outline: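 FlpIn CHO cells stably expressing human D2L receptor, seeded at 50 000 cells/well, serum-starved overnight. Ligands added at 37 °C for 5−10 min, time set per ligand from prior time-course runs. Lysed in SureFire buffer; phospho-ERK1/2 read by AlphaScreen. Curves fitted to three-parameter logistic; Emax as % of dopamine maximum. Three to four experiments in duplicate.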
smiles,measurement,setting,value
Cc1cc(C)c2c(N)c(C(=O)NCCCCCN3CCC(O)(c4ccc(Cl)cc4)CC3)sc2n1,Ki,D(2) dopamine receptor [1],1980 nM
CC(C)(C)OC(=O)NCCN1CCC(O)(c2ccc(Cl)cc2)CC1,Retention_time,[2],7.68 min
same,Activity,D(2) dopamine receptor [3],inactive
same,Ki,D(2) dopamine receptor [1],2750 nM
COc1ccccc1N1CCN(CCCCCCNC(=O)c2sc3nc(OC)c(Cl)c(C)c3c2N)CC1,Emax,D(2) dopamine receptor [4],14%
same,Ki,D(2) dopamine receptor [1],0.6 nM
same,EC50,D(2) dopamine receptor [5],5.49 nM
CC(C)(C)OC(=O)NCCCN1CCC(O)(c2ccc(Cl)cc2)CC1,Activity,D(2) dopamine receptor [3],inactive
same,Ki,D(2) dopamine receptor [1],1350 nM
Cc1cc(C)c2c(N)c(C(=O)NCCCCN3CCC(O)(c4ccc(Cl)cc4)CC3)sc2n1,Ki,D(2) dopamine receptor [1],2250 nM
Cc1cc(C)c2c(N)c(C(=O)NCCN3CCC(O)(c4ccc(Cl)cc4)CC3)sc2n1,Retention_time,[2],8.06 min
same,Ki,D(2) dopamine receptor [1],910 nM
COc1ccccc1N1CCN(CCCNC(=O)OC(C)(C)C)CC1,Emax,D(2) dopamine receptor [4],31%
same,Retention_time,[2],7.74 min
same,Activity,D(2) dopamine receptor [3],inactive
same,Ki,D(2) dopamine receptor [1],16.1 nM
same,EC50,D(2) dopamine receptor [5],0.39 nM
COc1ccccc1N1CCNCC1,inhibition,D(2) dopamine receptor [6],Active
same,Ki,D(2) dopamine receptor [1],4110 nM
same,Kb,D(2) dopamine receptor [7],479 nM
same,pKb,D(2) dopamine receptor [7],6.32
same,IC50,D(2) dopamine receptor [8],> 1000 nM
same,pIC50,D(2) dopamine receptor [8]; cho,< 6
COc1ccccc1N1CCN(CCCNC(=O)c2sc3nc(OC)c(Cl)c(C)c3c2N)CC1,Ki,D(2) dopamine receptor [1],19.5 nM
same,Kb,D(2) dopamine receptor [7],741 nM
same,pKb,D(2) dopamine receptor [7],6.13
CC(C)(C)OC(=O)NCCCCCN1CCN(c2cccc(Cl)c2Cl)CC1,pKA,D(2) dopamine receptor [9],7.14
same,Retention_time,[2],10.43 min
same,log(activity),D(2) dopamine receptor [10],0.43
same,Ki,D(2) dopamine receptor [1],42.6 nM
same,log(activity),D(2) dopamine receptor [11],-0.51
same,pKA,D(2) dopamine receptor [12],7.73
Cc1cc(C)c2c(N)c(C(=O)NCCCCCCN3CCC(O)(c4ccc(Cl)cc4)CC3)sc2n1,Retention_time,[2],8.39 min
same,Ki,D(2) dopamine receptor [1],975 nM
COc1ccccc1N1CCN(CCNC(=O)c2sc3nc(OC)c(Cl)c(C)c3c2N)CC1,Ki,D(2) dopamine receptor [1],48.3 nM
same,Kb,D(2) dopamine receptor [7],355 nM
same,pKb,D(2) dopamine receptor [7],6.45
NCCc1ccc(O)c(O)c1,pKA,D(2) dopamine receptor [9],7.98
same,log(activity),D(2) dopamine receptor [11],0.79
COc1ccccc1N1CCN(CCCCCNC(=O)c2sc3nc(C)cc(C)c3c2N)CC1,Emax,D(2) dopamine receptor [13],33%
same,Retention_time,[2],8.89 min
same,log(activity),D(2) dopamine receptor [10],-0.42
same,Ki,D(2) dopamine receptor [1],9.1 nM
same,pKA,D(2) dopamine receptor [12],8.84
COc1ccccc1N1CCN(CCCCCNC(=O)OC(C)(C)C)CC1,pKA,D(2) dopamine receptor [9],8.77
same,Emax,D(2) dopamine receptor [4],19%
same,Retention_time,[2],10.43 min
same,Activity,D(2) dopamine receptor [3],inactive
same,log(activity),D(2) dopamine receptor [10],0.19
same,Ki,D(2) dopamine receptor [1],12.1 nM
same,EC50,D(2) dopamine receptor [5],1.43 nM
same,log(activity),D(2) dopamine receptor [11],-0.67
same,pKA,D(2) dopamine receptor [12],7.06
Cc1cc(C)c2c(N)c(C(=O)NCCCCCN3CCN(c4cccc(Cl)c4Cl)CC3)sc2n1,pKA,D(2) dopamine receptor [9],7.9
same,EC50,D(2) dopamine receptor [14],0.3 nM
same,Emax,D(2) dopamine receptor [13],50%
same,Retention_time,[2],10.13 min
same,log(activity),D(2) dopamine receptor [10],-0.06
same,Ki,D(2) dopamine receptor [1],11.2 nM
same,log(activity),D(2) dopamine receptor [11],-0.78
same,EC50,D(2) dopamine receptor [15],13.2 nM
same,Emax,D(2) dopamine receptor [16],13%
same,pKA,D(2) dopamine receptor [12],9
COc1ccccc1N1CCN(CCCCNC(=O)c2sc3nc(OC)c(Cl)c(C)c3c2N)CC1,Retention_time,[2],9.3 min
same,Ki,D(2) dopamine receptor [1],6.3 nM
same,Kb,D(2) dopamine receptor [7],490 nM
same,pKb,D(2) dopamine receptor [7],6.31
OC1(c2ccc(Cl)cc2)CCNCC1,Ki,D(2) dopamine receptor [1],9090 nM
CC(C)(C)OC(=O)NCCCCCN1CCC(O)(c2ccc(Cl)cc2)CC1,Activity,D(2) dopamine receptor [3],inactive
same,Ki,D(2) dopamine receptor [1],2050 nM
CC(C)(C)OC(=O)NCCCCCCN1CCC(O)(c2ccc(Cl)cc2)CC1,Retention_time,[2],8.77 min
same,Activity,D(2) dopamine receptor [3],inactive
same,Ki,D(2) dopamine receptor [1],902 nM
COc1nc2sc(C(=O)NCCCCCN3CCN(c4cccc(Cl)c4Cl)CC3)c(N)c2c(C)c1Cl,pKA,D(2) dopamine receptor [9],7.1
same,Emax,D(2) dopamine receptor [13],71%
same,Retention_time,[2],11.66 min
same,log(activity),D(2) dopamine receptor [10],0.28
same,Ki,D(2) dopamine receptor [1],15.5 nM
same,log(activity),D(2) dopamine receptor [11],-0.65
same,EC50,D(2) dopamine receptor [15],87.6 nM
same,Emax,D(2) dopamine receptor [16],17%
same,Ka,D(2) dopamine receptor [12],58.9 nM
same,pKA,D(2) dopamine receptor [12],6.89
CC(C)(C)OC(=O)NCCCCN1CCC(O)(c2ccc(Cl)cc2)CC1,Activity,D(2) dopamine receptor [3],inactive
same,Ki,D(2) dopamine receptor [1],2110 nM
COc1ccccc1N1CCN(CCCCNC(=O)OC(C)(C)C)CC1,Emax,D(2) dopamine receptor [4],13%
same,Activity,D(2) dopamine receptor [3],inactive
same,Ki,D(2) dopamine receptor [1],18.9 nM
same,EC50,D(2) dopamine receptor [5],0.6 nM
Clc1cccc(N2CCNCC2)c1Cl,Ki,D(2) dopamine receptor [1],1160 nM
Cc1cc(C)c2c(N)c(C(=O)NCCCN3CCC(O)(c4ccc(Cl)cc4)CC3)sc2n1,Ki,D(2) dopamine receptor [1],1700 nM
COc1ccccc1N1CCN(CCCCCNC(=O)c2sc3nc(OC)c(Cl)c(C)c3c2N)CC1,pKA,D(2) dopamine receptor [9],8.86
same,Emax,D(2) dopamine receptor [4],17%
same,Retention_time,[2],9.84 min
same,log(activity),D(2) dopamine receptor [10],-0.26
same,Ki,D(2) dopamine receptor [1],3.5 nM
same,EC50,D(2) dopamine receptor [5],2.69 nM
same,log(activity),D(2) dopamine receptor [11],-0.65
same,pKA,D(2) dopamine receptor [12],7.47
COc1ccccc1N1CCN(CCCCCCNC(=O)OC(C)(C)C)CC1,inhibition,D(2) dopamine receptor [6],Active
same,Ki,D(2) dopamine receptor [1],74.8 nM
same,IC50,D(2) dopamine receptor [8],3.98 nM
